Measurements: ChEMBL document CHEMBL3758088, “Synthesis and biological evaluation of enantiomerically pure glyceric acid derivatives as LpxC inhibitors” (Bioorg Med Chem, 2016)
Converted amounts (≈) assume the structure as drawn.

Tests used:
[1] = test system: Escherichia coli; assay: Antibacterial activity against Escherichia coli BL21(DE3) incubated for 20 hrs by microdilution assay; format: functional
Procedure, shortened: (§1)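 Broth microdilution in LB medium with 5% DMSO. Overnight cultures (LB, 37 °C, 200 rpm) were diluted 1:100 in fresh LB. Compounds were added from a twofold DMSO dilution series (5.12 mM to 20 nM stock), giving 256 μM to 1 nM final. Plates were shaken 20 h at 37 °C, 200 rpm. MIC was the lowest concentration with no visible growth.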

[2] = test system: Escherichia coli; assay: Antibacterial activity against Escherichia coli D22 incubated for 20 hrs by microdilution assay; format: functional; conditions: D22, 20 h; procedure, shortened: as §1
[3] = biological target: UDP-3-O-acyl-N-acetylglucosamine deacetylase (Escherichia coli K-12, UniProt P0A725, C63A); assay: Inhibition of Escherichia coli LpxC C63A mutant using UDP-3-O-[(R)-3-hydroxymyristoyl]-N-acetylglucosamine substrate after 30 mins by fluorescence-bsed microplate assay
[4] = test system: Escherichia coli; assay: Antibacterial activity against Escherichia coli D22 incubated overnight by agar disk diffusion clearance assay; format: functional
Procedure, shortened: (§2)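 Agar disc diffusion. 150 µL of an overnight LB culture (37 °C, 200 rpm) was spread on LB agar. 6 mm filter discs were loaded with 15 µL of 10 mM compound in DMSO, with DMSO and CHIR-090 discs as controls. Plates were incubated overnight at 37 °C and the diameter of the growth-inhibition zone was measured. Values are mean ± SD of three independent experiments.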

[5] = test system: Escherichia coli; assay: Antibacterial activity against Escherichia coli BL21(DE3) incubated overnight by agar disk diffusion clearance assay; format: functional; procedure, shortened: as §2

Sequence of UDP-3-O-acyl-N-acetylglucosamine deacetylase (P0A725 whole entry C63A, the tested form may be a part): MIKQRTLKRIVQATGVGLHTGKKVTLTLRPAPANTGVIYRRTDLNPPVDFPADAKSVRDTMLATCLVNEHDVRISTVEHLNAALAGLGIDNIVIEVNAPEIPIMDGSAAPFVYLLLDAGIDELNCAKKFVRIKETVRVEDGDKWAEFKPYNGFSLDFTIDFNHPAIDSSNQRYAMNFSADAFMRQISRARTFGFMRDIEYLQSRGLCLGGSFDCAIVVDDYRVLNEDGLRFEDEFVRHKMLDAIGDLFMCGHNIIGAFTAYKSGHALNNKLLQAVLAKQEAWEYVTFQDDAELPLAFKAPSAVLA

Compound: C[C@@H](O)[C@H](NC(=O)c1ccc(C#Cc2ccc(CN3CCOCC3)cc2)cc1)C(=O)NO
- MIC [1]: 1 µM (≈ 0.437 µg/mL)
- MIC [2]: 0.032 µM (≈ 0.014 µg/mL)

Compound: O=C(NO)[C@H](CO)O[C@H](CO)c1ccc(C#Cc2ccc(CN3CCOCC3)cc2)cc1
- MIC [1]: > 256 µM
- IC50 [3]: 2600 nM
- Ki [3]: 360 nM
- MIC [2]: 4 µM (≈ 1.76 µg/mL)

Compound: O=C(COCc1ccc(C#Cc2ccccc2)cc1)NO
- MIC [1]: 128 µM (≈ 36 µg/mL)
- IC50 [3]: > 200000 nM
- MIC [2]: 4 µM (≈ 1.13 µg/mL)

Compound: O=C(COCc1ccc(C#Cc2ccc(CN3CCOCC3)cc2)cc1)NO
- MIC [1]: 64 µM (≈ 24.3 µg/mL)
- IC50 [3]: 10500 nM
- Ki [3]: 1450 nM
- MIC [2]: 1 µM (≈ 0.38 µg/mL)

Compound: O=C(CO[C@H](CO)c1ccc(C#Cc2ccccc2)cc1)NO
- MIC [1]: 256 µM (≈ 79.7 µg/mL)
- IC50 [3]: 480 nM
- Ki [3]: 66 nM
- MIC [2]: 4 µM (≈ 1.25 µg/mL)

Compound: O=C(CO[C@@H](CO)c1ccc(C#Cc2ccccc2)cc1)NO
- MIC [1]: 256 µM (≈ 79.7 µg/mL)
- IC50 [3]: 31600 nM
- Ki [3]: 4400 nM
- MIC [2]: 32 µM (≈ 9.96 µg/mL)

Compound: O=C(CO[C@H](CO)c1ccc(C#Cc2ccc(CN3CCOCC3)cc2)cc1)NO
- MIC [1]: 64 µM (≈ 26.3 µg/mL)
- IC50 [3]: 690 nM
- Ki [3]: 95 nM
- MIC [2]: 0.5 µM (≈ 0.205 µg/mL)

Compound: O=C(CO[C@@H](CO)c1ccc(C#Cc2ccc(CN3CCOCC3)cc2)cc1)NO
- MIC [1]: > 256 µM
- IC50 [3]: 198000 nM
- Ki [3]: 27300 nM
- MIC [2]: 4 µM (≈ 1.64 µg/mL)

Compound: O=C(NO)[C@H](CO)OCc1ccc(C#Cc2ccccc2)cc1
- diameter of the inhibition zone (DIZ) [4]: 20.7 mm
- MIC [1]: 128 µM (≈ 39.9 µg/mL)
- diameter of the inhibition zone (DIZ) [5]: 11.7 mm
- IC50 [3]: 1960 nM
- Ki [3]: 270 nM
- MIC [2]: 4 µM (≈ 1.25 µg/mL)

Compound: O=C(NO)[C@@H](CO)OCc1ccc(C#Cc2ccccc2)cc1
- diameter of the inhibition zone (DIZ) [4]: 17 mm
- MIC [1]: 256 µM (≈ 79.7 µg/mL)
- diameter of the inhibition zone (DIZ) [5]: 10.3 mm
- IC50 [3]: 1870 nM
- Ki [3]: 260 nM
- MIC [2]: 8 µM (≈ 2.49 µg/mL)

Compound: O=C(NO)[C@H](CO)OCc1ccc(C#Cc2ccc(CN3CCOCC3)cc2)cc1
- diameter of the inhibition zone (DIZ) [4]: 25.8 mm
- MIC [1]: 64 µM (≈ 26.3 µg/mL)
- diameter of the inhibition zone (DIZ) [5]: 15.7 mm
- IC50 [3]: 2820 nM
- Ki [3]: 390 nM
- MIC [2]: 2 µM (≈ 0.821 µg/mL)

Compound: O=C(NO)[C@@H](CO)OCc1ccc(C#Cc2ccc(CN3CCOCC3)cc2)cc1
- diameter of the inhibition zone (DIZ) [4]: 22 mm
- MIC [1]: 128 µM (≈ 52.5 µg/mL)
- diameter of the inhibition zone (DIZ) [5]: 12.3 mm
- IC50 [3]: 1660 nM
- Ki [3]: 230 nM
- MIC [2]: 4 µM (≈ 1.64 µg/mL)
